Experimental data as given in ChEMBL document CHEMBL4689842, “EUbOPEN Chemogenomics Library wave 1” (2021).

System: U2OS
Assay: Multiplex assay against U2OS
Assay type: toxicity, cell-based
Conditions: human
Summary of the method: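 Compound was added to live cells that had been stained at seeding with Hoechst33342, BioTracker Green Microtubule Cytoskeleton Dye, MitoTracker Red and Annexin V Alexa Fluor 680, and imaging followed on a CQ1 microscope at 37°C and 5% CO2. CellPathfinder machine-learning gating divided cells into Hoechst high-intensity objects or normal cells, normal cells into healthy, pyknosed or fragmented nuclei, and pyknosed cells into mitotic or apoptotic. Tubulin, mitochondrial-mass and membrane-permeability phenotypes are per cents of healthy-nucleus cells.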

[1] = 12 h, 1 µM, compound concentration 1 uM, replicate 1
[2] = 12 h, 1 µM, compound concentration 1 uM, replicate 2
[3] = 12 h, 10 µM, compound concentration 10 uM, replicate 1
[4] = 12 h, 10 µM, compound concentration 10 uM, replicate 2
[5] = 24 h, 1 µM, compound concentration 1 uM, replicate 1
[6] = 24 h, 1 µM, compound concentration 1 uM, replicate 2
[7] = 24 h, 10 µM, compound concentration 10 uM, replicate 1
[8] = 24 h, 10 µM, compound concentration 10 uM, replicate 2
[9] = 48 h, 1 µM, compound concentration 1 uM, replicate 1
[10] = 48 h, 1 µM, compound concentration 1 uM, replicate 2
[11] = 48 h, 10 µM, compound concentration 10 uM, replicate 1
[12] = 48 h, 10 µM, compound concentration 10 uM, replicate 2

CNc1nc(NCc2ccc(NS(C)(=O)=O)cc2Cl)cc(-c2ccccn2)n1
Population Apoptotic (%) [1]: 35%
Population Fragmented Nuclei (%) [1]: 12%
Population Healthy Nuclei (%) [1]: 70%
Population Hoechst High Intensity Objects (%) [1]: 10%
Population Membrane Permeable-Phenotype (%) [1]: 7%
Population Mitochondria Different-Phenotype (%) [1]: 12%
Population Mitotic Cells (%) [1]: 64%
Population Normal (%) [1]: 89%
Population Pyknosed Nuclei (%) [1]: 17%
Population Tubulin-Different-Phenotype (%) [1]: 19%
Total Cell Count [1]: 121
Population Apoptotic (%) [2]: 33%
Population Fragmented Nuclei (%) [2]: 11%
Population Healthy Nuclei (%) [2]: 82%
Population Hoechst High Intensity Objects (%) [2]: 8%
Population Membrane Permeable-Phenotype (%) [2]: 0%
Population Mitochondria Different-Phenotype (%) [2]: 9%
Population Mitotic Cells (%) [2]: 66%
Population Normal (%) [2]: 91%
Population Pyknosed Nuclei (%) [2]: 5%
Population Tubulin-Different-Phenotype (%) [2]: 11%
Total Cell Count [2]: 61
Population Apoptotic (%) [3]: 61%
Population Fragmented Nuclei (%) [3]: 13%
Population Healthy Nuclei (%) [3]: 75%
Population Hoechst High Intensity Objects (%) [3]: 10%
Population Membrane Permeable-Phenotype (%) [3]: 5%
Population Mitochondria Different-Phenotype (%) [3]: 29%
Population Mitotic Cells (%) [3]: 38%
Population Normal (%) [3]: 89%
Population Tubulin-Different-Phenotype (%) [3]: 37%
Total Cell Count [3]: 91
Population Apoptotic (%) [4]: 57%
Population Fragmented Nuclei (%) [4]: 6%
Population Healthy Nuclei (%) [4]: 81%
Population Hoechst High Intensity Objects (%) [4]: 9%
Population Membrane Permeable-Phenotype (%) [4]: 12%
Population Mitochondria Different-Phenotype (%) [4]: 32%
Population Mitotic Cells (%) [4]: 42%
Population Normal (%) [4]: 90%
Population Pyknosed Nuclei (%) [4]: 11%
Population Tubulin-Different-Phenotype (%) [4]: 30%
Total Cell Count [4]: 56
Population Apoptotic (%) [5]: 50%
Population Fragmented Nuclei (%) [5]: 9%
Population Healthy Nuclei (%) [5]: 78%
Population Hoechst High Intensity Objects (%) [5]: 8%
Population Membrane Permeable-Phenotype (%) [5]: 3%
Population Mitochondria Different-Phenotype (%) [5]: 17%
Population Mitotic Cells (%) [5]: 50%
Population Normal (%) [5]: 91%
Population Pyknosed Nuclei (%) [5]: 11%
Population Tubulin-Different-Phenotype (%) [5]: 19%
Total Cell Count [5]: 125
Population Apoptotic (%) [6]: 25%
Population Fragmented Nuclei (%) [6]: 8%
Population Healthy Nuclei (%) [6]: 85%
Population Hoechst High Intensity Objects (%) [6]: 1%
Population Membrane Permeable-Phenotype (%) [6]: 0%
Population Mitochondria Different-Phenotype (%) [6]: 11%
Population Mitotic Cells (%) [6]: 75%
Population Normal (%) [6]: 98%
Population Pyknosed Nuclei (%) [6]: 5%
Population Tubulin-Different-Phenotype (%) [6]: 11%
Total Cell Count [6]: 67
Population Apoptotic (%) [7]: 52%
Population Fragmented Nuclei (%) [7]: 18%
Population Healthy Nuclei (%) [7]: 67%
Population Hoechst High Intensity Objects (%) [7]: 8%
Population Membrane Permeable-Phenotype (%) [7]: 6%
Population Mitochondria Different-Phenotype (%) [7]: 23%
Population Mitotic Cells (%) [7]: 47%
Population Normal (%) [7]: 91%
Population Pyknosed Nuclei (%) [7]: 14%
Population Tubulin-Different-Phenotype (%) [7]: 29%
Total Cell Count [7]: 113
Population Apoptotic (%) [8]: 50%
Population Fragmented Nuclei (%) [8]: 20%
Population Healthy Nuclei (%) [8]: 66%
Population Hoechst High Intensity Objects (%) [8]: 10%
Population Membrane Permeable-Phenotype (%) [8]: 4%
Population Mitochondria Different-Phenotype (%) [8]: 26%
Population Mitotic Cells (%) [8]: 50%
Population Normal (%) [8]: 89%
Population Pyknosed Nuclei (%) [8]: 12%
Population Tubulin-Different-Phenotype (%) [8]: 17%
Total Cell Count [8]: 71
Population Apoptotic (%) [9]: 41%
Population Fragmented Nuclei (%) [9]: 12%
Population Healthy Nuclei (%) [9]: 76%
Population Hoechst High Intensity Objects (%) [9]: 7%
Population Membrane Permeable-Phenotype (%) [9]: 0%
Population Mitochondria Different-Phenotype (%) [9]: 21%
Population Mitotic Cells (%) [9]: 58%
Population Normal (%) [9]: 92%
Population Pyknosed Nuclei (%) [9]: 11%
Population Tubulin-Different-Phenotype (%) [9]: 21%
Total Cell Count [9]: 114
Population Apoptotic (%) [10]: 0%
Population Fragmented Nuclei (%) [10]: 6%
Population Healthy Nuclei (%) [10]: 90%
Population Hoechst High Intensity Objects (%) [10]: 3%
Population Membrane Permeable-Phenotype (%) [10]: 2%
Population Mitochondria Different-Phenotype (%) [10]: 19%
Population Mitotic Cells (%) [10]: 100%
Population Normal (%) [10]: 96%
Population Pyknosed Nuclei (%) [10]: 3%
Population Tubulin-Different-Phenotype (%) [10]: 15%
Total Cell Count [10]: 71
Population Apoptotic (%) [11]: 64%
Population Healthy Nuclei (%) [11]: 53%
Population Hoechst High Intensity Objects (%) [11]: 8%
Population Membrane Permeable-Phenotype (%) [11]: 7%
Population Mitochondria Different-Phenotype (%) [11]: 28%
Population Mitotic Cells (%) [11]: 35%
Population Normal (%) [11]: 91%
Population Pyknosed Nuclei (%) [11]: 25%
Population Tubulin-Different-Phenotype (%) [11]: 10%
Total Cell Count [11]: 165
Population Apoptotic (%) [12]: 44%
Population Fragmented Nuclei (%) [12]: 21%
Population Healthy Nuclei (%) [12]: 51%
Population Hoechst High Intensity Objects (%) [12]: 13%
Population Membrane Permeable-Phenotype (%) [12]: 20%
Population Mitochondria Different-Phenotype (%) [12]: 41%
Population Mitotic Cells (%) [12]: 55%
Population Normal (%) [12]: 86%
Population Pyknosed Nuclei (%) [12]: 27%
Population Tubulin-Different-Phenotype (%) [12]: 23%
Total Cell Count [12]: 124
